Measured values: ChEMBL document CHEMBL1137651 (Antimicrob Agents Chemother, 2007)
Values after ≈ are worked out from the molar mass of the structure shown. Active and inactive are the calls of the source. No cut-off for these calls is given here.

Tests used:
Homo sapiens [1] = test: fCmax in Mycobacterium tuberculosis H37Rv ATCC 2517-infected patient serum at 600 mg/day, po; type: ADME, organism-based
Homo sapiens [2] = test: fAUC (0 to infinity) in Mycobacterium tuberculosis H37Rv ATCC 2517-infected patient serum at 600 mg/day, po; type: ADME, organism-based
[3] = AUC (0 to 168 hrs) in Mycobacterium tuberculosis H37Rv ATCC 2517-infected patient serum at 600 mg/day, po; type: ADME, organism-based, Plasma; design: time < 168 hr, dose 600 mg/day, route oral; details: human
Homo sapiens [4] = test: fCmax in Mycobacterium tuberculosis H37Rv ATCC 2517-infected patient serum at 2100 mg, po administered twice a week; type: ADME, organism-based; details: in vivo
Homo sapiens [5] = test: fCmax in Mycobacterium tuberculosis H37Rv ATCC 2517-infected patient serum at 4200 mg, po administered once a week; type: ADME, organism-based; details: in vivo
Homo sapiens [6] = test: fAUC (0 to 168 hrs) in Mycobacterium tuberculosis H37Rv ATCC 2517-infected patient serum at 2100 mg, po administered twice a week; type: ADME, organism-based; details: in vivo
Homo sapiens [7] = test: fAUC (0 to 168 hrs) in Mycobacterium tuberculosis H37Rv ATCC 2517-infected patient serum at 4200 mg, po administered once a week; type: ADME, organism-based; details: in vivo
[8] = AUC (0 to 168 hrs) in Mycobacterium tuberculosis H37Rv ATCC 2517-infected hollow fiber system based in vitro pharmacokinetic-pharmacodynamic tuberculosis model; type: ADME; design: time < 168 hr
Method in brief: (§1)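 Samples were cleaned up by solid-phase extraction and quantified by LC-MS (C18 column, 25 mM ammonium acetate/acetonitrile 58:42).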

[9] = AUC (0 to 168 hrs) in Mycobacterium tuberculosis H37Rv ATCC 2517-infected hollow fiber system based in vitro pharmacokinetic-pharmacodynamic tuberculosis model administered at dose simulating 4200 mg once weekly schedule; type: ADME; design: time < 168 hr, dose 4200 mg; method in brief: as §1
[10] = test system: Mycobacterium tuberculosis; test: Antimycobacterial activity against Mycobacterium tuberculosis H37Rv ATCC 2517 infected in hollow fiber system based in vitro pharmacokinetic-pharmacodynamic tuberculosis model assessed as microbial killing administered at simulated dose of 600 mg/day for 7 days; type: functional
Method in brief: (§2)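 Hollow-fiber model at 37°C with 5% CO2. […] Schedules were daily for 7 days, twice weekly (day 0 and 3.5) or once weekly, plus an untreated control. Peripheral samples were taken daily for 7 days, saline-washed twice and plated on 7H10 agar; kill is relative to baseline.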

[11] = test system: Mycobacterium tuberculosis; test: Post antibiotic effect against Mycobacterium tuberculosis H37Rv ATCC 2517 infected hollow fiber system based in vitro pharmacokinetic-pharmacodynamic tuberculosis model at 2 mg/L administered for 7 hrs; type: functional
Method in brief: (§3)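 Broth cultures grown 4 days were exposed at 10^6 CFU/ml to the stated concentration and duration. They were then washed twice by centrifugation (2,000 x g, 10 min) and resuspended in fresh broth, shaken at 37°C in 5% CO2, and sampled every other day for agar counts. PAE equals the time for exposed cultures to grow 1 log10 CFU/ml minus that for controls. The study was performed twice.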

[12] = test system: Mycobacterium tuberculosis; test: Post antibiotic effect against Mycobacterium tuberculosis H37Rv ATCC 2517 infected hollow fiber system based in vitro pharmacokinetic-pharmacodynamic tuberculosis model at 7 mg/L administered for 1 hr; type: functional; method in brief: as §3
[13] = test system: Mycobacterium tuberculosis; test: Post antibiotic effect against Mycobacterium tuberculosis H37Rv ATCC 2517 infected hollow fiber system based in vitro pharmacokinetic-pharmacodynamic tuberculosis model at 7 mg/L administered for 2 hrs; type: functional
[14] = test system: Mycobacterium tuberculosis; test: Post antibiotic effect against Mycobacterium tuberculosis H37Rv ATCC 2517 infected hollow fiber system based in vitro pharmacokinetic-pharmacodynamic tuberculosis model at 14 mg/L administered for 0.5 hrs; type: functional; method in brief: as §3
[15] = test system: Mycobacterium tuberculosis; test: Antimycobacterial activity against drug-sensitive Mycobacterium tuberculosis H37Rv ATCC 2517-infected hollow fiber system based in vitro pharmacokinetic-pharmacodynamic tuberculosis model assessed as rate constant for maximal bacterial growth; type: functional
[16] = test system: Mycobacterium tuberculosis; test: Antimycobacterial activity against drug-sensitive Mycobacterium tuberculosis H37Rv ATCC 2517-infected hollow fiber system based in vitro pharmacokinetic-pharmacodynamic tuberculosis model assessed as concentration needed to achieve 50% effect on maximal growth rate; type: functional
[17] = test system: Mycobacterium tuberculosis; test: Antimycobacterial activity against drug-sensitive Mycobacterium tuberculosis H37Rv ATCC 2517-infected hollow fiber system based in vitro pharmacokinetic-pharmacodynamic tuberculosis model assessed as sigmoidicity constant for drug effect on microbial growth; type: functional
[18] = test system: Mycobacterium tuberculosis; test: Antimycobacterial activity against drug-sensitive Mycobacterium tuberculosis H37Rv ATCC 2517-infected hollow fiber system based in vitro pharmacokinetic-pharmacodynamic tuberculosis model assessed as rate constant for maximal bacterial kill; type: functional
[19] = test system: Mycobacterium tuberculosis; test: Antimycobacterial activity against drug-sensitive Mycobacterium tuberculosis H37Rv ATCC 2517-infected hollow fiber system based in vitro pharmacokinetic-pharmacodynamic tuberculosis model assessed as concentration needed to achieve 50% maximal killing rate; type: functional
[20] = test system: Mycobacterium tuberculosis; test: Antimycobacterial activity against drug-sensitive Mycobacterium tuberculosis H37Rv ATCC 2517-infected hollow fiber system based in vitro pharmacokinetic-pharmacodynamic tuberculosis model assessed as sigmoidicity constant for microbial killing; type: functional
[21] = Clearance in Mycobacterium tuberculosis H37Rv ATCC 2517-infected hollow fiber system based in vitro pharmacokinetic-pharmacodynamic tuberculosis model; type: ADME, organism-based
[22] = AUC in Mycobacterium tuberculosis H37Rv ATCC 2517-infected hollow fiber system based in vitro pharmacokinetic-pharmacodynamic tuberculosis model at 14 mg/L for 0.5 hrs; type: ADME
[23] = AUC in Mycobacterium tuberculosis H37Rv ATCC 2517-infected hollow fiber system based in vitro pharmacokinetic-pharmacodynamic tuberculosis model at 7 mg/L for 1 hr; type: ADME
[24] = AUC in Mycobacterium tuberculosis H37Rv ATCC 2517-infected hollow fiber system based in vitro pharmacokinetic-pharmacodynamic tuberculosis model at 7 mg/L for 2 hrs; type: ADME
[25] = AUC in Mycobacterium tuberculosis H37Rv ATCC 2517-infected hollow fiber system based in vitro pharmacokinetic-pharmacodynamic tuberculosis model at 2 mg/L for 7 hrs; type: ADME
[26] = test system: Mycobacterium tuberculosis; test: Antimycobacterial activity against Mycobacterium tuberculosis H37Rv ATCC 2517 infected in hollow fiber system based in vitro pharmacokinetic-pharmacodynamic tuberculosis model assessed as microbial killing administered at simulated dose of 4200 mg, po once weekly; type: functional, organism-based; method in brief: as §2
[27] = test system: Mycobacterium tuberculosis; test: Antimycobacterial activity against Mycobacterium tuberculosis H37Rv ATCC 2517 infected in hollow fiber system based in vitro pharmacokinetic-pharmacodynamic tuberculosis model assessed as microbial killing administered at simulated dose of 2100 mg, po twice weekly; type: functional, organism-based; method in brief: as §2
[28] = test system: Mycobacterium tuberculosis; test: Drug uptake in Mycobacterium tuberculosis H37Rv ATCC 2517-infected hollow fiber system based in vitro pharmacokinetic-pharmacodynamic tuberculosis model; type: ADME, organism-based
Method in brief: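 Log-phase culture was adjusted to 10^6 CFU/ml in 7H9 broth held at 37°C or 0°C, then given 0, 2, 7 or 14 mg/liter drug. Samples taken at 0, 5, 15, 30 and 60 min were spun through silicone oil, and drug in the pellet was measured by LC-MS. Values at 0°C (cell-wall binding) were subtracted from those at 37°C. Cell volume was estimated from protein by BCA. Run in triplicate.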

[29] = test system: Mycobacterium tuberculosis; test: microbe, parasite or virus in culture

SMILES: CO[C@H]1/C=C/O[C@@]2(C)Oc3c(C)c(O)c4c(O)c(c(/C=N/N5CCN(C)CC5)c(O)c4c3C2=O)NC(=O)/C(C)=C\C=C\[C@H](C)[C@H](O)[C@@H](C)[C@@H](O)[C@@H](C)[C@H](OC(C)=O)[C@@H]1C [RIFAMPIN]
- fCmax (Homo sapiens [1]): 2 mg/L
- fAUC (Homo sapiens [2]): 16000 ng·h/mL
- AUC at 168 h [3]: 112000 ng·h/mL
- fCmax (Homo sapiens [4]): 7 mg/L
- fCmax (Homo sapiens [5]): 14 mg/L
- fAUC (Homo sapiens [6]): 112000 ng·h/mL
- fAUC (Homo sapiens [7]): 112000 ng·h/mL
- AUC(0-t) at 168 h [8]: 122000 ng·h/mL
- AUC(0-t) at 168 h [9]: 14000 ng·h/mL
- CFU [10]: 1.95 mL⁻¹
- PAE [11]: 5.2 days
- PAE [12]: 12 days
- PAE [13]: 12.9 days
- PAE [14]: 19.3 days
- Kgmax [15]: 9.756 ×10⁻³ log10CFU/ml/hr
- C50g [16]: 1932 mg/L
- Hg [17]: 0.361
- Kkmax [18]: 15.829 ×10⁻³ log10CFU/ml/hr
- C50k [19]: 7.652 mg/L
- Hk [20]: 1.388
- CL [21]: 99 L/h
- AUC at 0.5 h, 14 mg/L [22]: 7000 ng·h/mL
- AUC at 1 h, 7 mg/L [23]: 7000 ng·h/mL
- AUC at 2 h, 7 mg/L [24]: 14000 ng·h/mL
- AUC at 7 h, 2 mg/L [25]: 14000 ng·h/mL
- Activity [26]: Active
- Activity [27]: Active
- Drug uptake [28]: Dose-dependent effect
- MIC90 [29]: 0.125 µg/mL (≈ 0.152 µM)
